Source: ChEMBL document CHEMBL4715718, “Methyl Protodioscin, a Steroidal Saponin, Inhibits Neointima Formation in Vitro and in Vivo” (J Nat Prod, 2016)
Calls of active or inactive are those of the source. The rule behind the calls is not given here.

What was measured:
[1] = Antiproliferative activity against rat A7r5 cells assessed as reduction in cell viability after 24 hrs by MTT assay; conditions: A7R5, 24 h
[2] = system: Rattus norvegicus; experiment: Inhibition of neointima formation index of injured vessel in rat model of balloon injury induced neointimal hyperplasia at 3 to 6 uM administered as extravascular treatment and measured after 2 weeks by hematoxylin and eosin Y staining based histopathological analysis; format: functional; conditions: dose 3-6 µM
How it was run: (§1)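 Male rats (3–4 months, 300–350 g) were randomized into four groups: sham, balloon injury + PBS, and balloon injury + 3 μM or 6 μM compound. PBS or compound was given extravascularly in ice-cold 30% (w/v) pluronic F-127 gel. Arterial sections 5–10 μm thick (6 per block) were stained with hematoxylin and eosin Y. Intima, media and lumen areas and the intima/media ratio were measured by image analysis.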

[3] = target: T1, Disintegrin and metalloproteinase domain-containing protein 15 (Rattus norvegicus) (UniProt Q9QYV0); experiment: Inhibition of ADAM15-mediated FAK phosphorylation in rat A7r5 cells at 3 to 9 uM after 24 hrs by western blot analysis; format: cell-based; conditions: dose 3-9 µM
T1 sequence (whole entry): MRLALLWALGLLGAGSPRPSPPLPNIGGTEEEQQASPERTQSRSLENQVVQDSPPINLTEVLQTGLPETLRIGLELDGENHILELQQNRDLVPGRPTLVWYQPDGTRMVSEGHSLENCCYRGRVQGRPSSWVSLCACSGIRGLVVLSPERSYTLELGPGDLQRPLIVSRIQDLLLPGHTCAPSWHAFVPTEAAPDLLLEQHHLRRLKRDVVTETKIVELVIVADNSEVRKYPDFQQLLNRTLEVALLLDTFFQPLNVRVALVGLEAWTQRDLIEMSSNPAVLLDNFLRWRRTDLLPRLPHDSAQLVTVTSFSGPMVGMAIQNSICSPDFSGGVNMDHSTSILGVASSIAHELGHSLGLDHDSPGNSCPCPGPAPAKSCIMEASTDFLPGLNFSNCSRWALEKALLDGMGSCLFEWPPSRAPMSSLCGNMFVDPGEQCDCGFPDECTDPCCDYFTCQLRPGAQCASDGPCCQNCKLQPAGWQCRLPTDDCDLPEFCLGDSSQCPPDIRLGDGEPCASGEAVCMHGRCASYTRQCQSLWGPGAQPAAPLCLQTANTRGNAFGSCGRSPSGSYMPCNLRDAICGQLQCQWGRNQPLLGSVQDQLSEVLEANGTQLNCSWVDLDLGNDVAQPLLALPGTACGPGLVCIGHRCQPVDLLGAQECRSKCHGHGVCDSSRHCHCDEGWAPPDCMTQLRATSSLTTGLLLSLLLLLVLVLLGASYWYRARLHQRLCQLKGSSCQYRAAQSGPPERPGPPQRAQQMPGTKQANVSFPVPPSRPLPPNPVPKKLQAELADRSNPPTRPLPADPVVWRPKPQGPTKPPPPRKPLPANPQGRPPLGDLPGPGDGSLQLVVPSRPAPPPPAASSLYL
How it was run: (§2)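 A7r5 rat aortic smooth muscle cells (DMEM, 10% FBS, 37 °C, 5% CO2) treated with 3, 6 or 9 μM in culture medium for 24 h. Lysed in 2% SDS/50 mM DTT/62.5 mM Tris-HCl pH 6.8 at 95 °C for 5 min. SDS-PAGE, PVDF transfer, 5% milk block, HRP secondary. Band expressed as % of control; mean ± SD, n = 3, one-way ANOVA.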

[4] = system: A7R5; experiment: Induction of apoptosis in rat A7r5 cells assessed as change in sub-G1 phase at 3 to 9 uM after 24 hrs by PI/RNase A staining based flow cytometric analysis; format: functional, cell-based; conditions: dose 3-9 µM
How it was run: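 A7r5 cells were plated at 1.0 × 10^5 per 10 cm dish and exposed to graded concentrations in DMEM with 10% FBS. They were trypsinized, fixed in ice-cold 70% ethanol overnight at −20 °C, then stained with PI/Triton X-100/RNase A at 37 °C for at least 30 min in the dark. Sub-G1, G0/G1, S and G2/M fractions were read by FACScan. Control: 10% FBS; n = 3.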

[5] = (§3) Inhibition of neointima formation of injured vessel in rat model of balloon injury induced neointimal hyperplasia assessed as area of media at 6 uM administered as extravascular treatment and measured after 2 weeks by hematoxylin and eosin Y staining based histopathological analysis (reference value: 1462.7 +/-393.9 um2); format: functional; how it was run: as §1
[6] = as §3, with “at 3” for “at 6”; format: functional; how it was run: as §1
[7] = target: T1, Disintegrin and metalloproteinase domain-containing protein 15 (Rattus norvegicus); experiment: Inhibition of ADAM15-mediated MMP-9 activity in rat A7r5 cells at 9 uM after 24 hrs by gelatin zymography; format: cell-based
How it was run: (§4)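 Conditioned medium came from A7r5 cells (1.0 × 10^5 per 10 cm dish) held 24 h with the compound in DMEM/10% FBS. It ran under nonreducing conditions on 10% SDS-PAGE with 0.1% gelatin. Gels were washed in 2.5% Triton X-100 for 1 h, developed at 37 °C in pH 8.0 Tris/10 mM CaCl2 buffer, then Coomassie stained and destained. Clear bands were quantified as % of control; n = 3.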

[8] = system: A7R5; experiment: Induction of apoptosis in rat A7r5 cells assessed as effect on Bax protein expression at 3 to 9 uM after 24 hrs by Western blot analysis; format: functional, cell-based; conditions: dose 3-9 µM
How it was run: (§5)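 Bax and Bcl-2 in A7r5 cells are immunoblotted after treatment (3, 6 and 9 μM, 24 h) in culture medium. Lysis in SDS/DTT/Tris buffer pH 6.8 at 95 °C, then SDS-PAGE and PVDF. Bands are given relative to the 10% FBS control, and the Bax/Bcl-2 ratio is computed. Triplicate; one-way ANOVA.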

[9] = system: A7R5; experiment: Down regulation of ERK2 expression in rat A7r5 cells at 3 to 9 uM after 24 hrs by Western blot analysis; format: functional, cell-based; conditions: dose 3-9 µM; how it was run: as §2
[10] = system: A7R5; experiment: Induction of apoptosis in rat A7r5 cells assessed as effect on Bcl2 protein expression at 3 to 9 uM after 24 hrs by Western blot analysis; format: functional, cell-based; conditions: dose 3-9 µM; how it was run: as §5
[11] = system: A7R5; experiment: Down regulation of MMP-9 expression in rat A7r5 cells at 3 to 9 uM after 24 hrs by Western blot analysis; format: functional, cell-based; conditions: dose 3-9 µM; how it was run: as §2
[12] = as §3, with “intima” for “media”, “3346.4 +/-556.7” for “1462.7 +/-393.9”; format: functional; how it was run: as §1
[13] = as §3, with “lumen” for “media”, “3” for “6”, “6809.1 +/-820.8” for “1462.7 +/-393.9”; format: functional; how it was run: as §1
[14] = system: A7R5; experiment: Down regulation of ERK1 expression in rat A7r5 cells at 3 to 9 uM after 24 hrs by Western blot analysis; format: functional, cell-based; conditions: dose 3-9 µM; how it was run: as §2
[15] = target: T1, Disintegrin and metalloproteinase domain-containing protein 15 (Rattus norvegicus); experiment: Inhibition of ADAM15-mediated ERK phosphorylation in rat A7r5 cells at 3 to 9 uM after 24 hrs by western blot analysis; format: cell-based; conditions: dose 3-9 µM; how it was run: as §2
[16] = target: T1, Disintegrin and metalloproteinase domain-containing protein 15 (Rattus norvegicus); experiment: Inhibition of ADAM15-mediated AKT phosphorylation in rat A7r5 cells at 3 to 9 uM after 24 hrs by western blot analysis; format: cell-based; conditions: dose 3-9 µM; how it was run: as §2
[17] = system: A7R5; experiment: Down regulation of FAK expression in rat A7r5 cells at 3 to 9 uM after 24 hrs by Western blot analysis; format: functional, cell-based; conditions: dose 3-9 µM; how it was run: as §2
[18] = system: A7R5; experiment: Down regulation of PI3K expression in rat A7r5 cells at 3 to 9 uM after 24 hrs by Western blot analysis; format: functional, cell-based; conditions: dose 3-9 µM; how it was run: as §2
[19] = as §3, with “lumen” for “media”, “6809.1 +/-820.8” for “1462.7 +/-393.9”; format: functional; how it was run: as §1
[20] = system: A7R5; experiment: Induction of cell cycle arrest in rat A7r5 cells assessed as accumulation of cells at G0/G1 phase at 3 to 9 uM after 18 hrs by PI/RNase A staining based flow cytometric analysis; format: functional; conditions: dose 3-9 µM
[21] = system: A7R5; experiment: Inhibition of cell migration in rat A7r5 cells at 9 uM after 18 hrs by scratch wound healing assay; format: functional, cell-based
[22] = system: Rattus norvegicus; experiment: Reduction in ADAM15 protein expression in VSMCs and injured arteries in rat model of balloon injury induced neointimal hyperplasia at 3 to 6 uM administered as extravascular treatment and measured after 2 weeks by Western blot analysis; format: functional; conditions: dose 3-6 µM
[23] = system: A7R5; experiment: Down regulation of MMP-2 expression in rat A7r5 cells at 3 to 9 uM after 24 hrs by Western blot analysis; format: functional, cell-based; conditions: dose 3-9 µM; how it was run: as §2
[24] = system: A7R5; experiment: Down regulation of ADAM15 protein translational level in rat A7r5 cells at 9 uM after 24 hrs by Western blot analysis; format: functional, cell-based; how it was run: as §2
[25] = system: A7R5; experiment: Induction of apoptosis in rat A7r5 cells assessed as effect on Bax/Bcl2 expression ratio at 3 to 9 uM measured after 24 hrs by Western blot analysis; format: functional, cell-based; conditions: dose 3-9 µM; how it was run: as §5
[26] = (§6) Inhibition of neointima formation of injured vessel in rat model of balloon injury induced neointimal hyperplasia assessed as ratio of area of intima-to-media at 6 uM administered as extravascular treatment and measured after 2 weeks by hematoxylin and eosin Y staining based histopathological analysis (reference value: 1.98 +/-0.36); format: functional; how it was run: as §1
[27] = as §6, with “at 3” for “at 6”; format: functional; how it was run: as §1
[28] = as §3, with “intima” for “media”, “3” for “6”, “3346.4 +/-556.7” for “1462.7 +/-393.9”; format: functional; how it was run: as §1
[29] = system: A7R5; experiment: Inhibition of cell migration in rat A7r5 cells at 6 to 9 uM after 16 hrs by crystal violet staining based transwell assay; format: functional; conditions: dose 6-9 µM
How it was run: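 Transwell, 8 μm pore: 1.2 × 10^4 A7r5 cells in the upper chamber attach for 2 h. The upper chamber then receives serum-free medium with compound, and the lower chamber 10% FBS medium with compound, for 16 h at 37 °C. Cells are fixed in formaldehyde, stained with crystal violet and counted in five random fields. Migration is given as % of control cell number.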

[30] = system: A7R5; experiment: Down regulation of AKT expression in rat A7r5 cells at 3 to 9 uM after 24 hrs by Western blot analysis; format: functional, cell-based; conditions: dose 3-9 µM; how it was run: as §2
[31] = target: T1, Disintegrin and metalloproteinase domain-containing protein 15 (Rattus norvegicus); experiment: Inhibition of ADAM15-mediated MMP-9 activity in rat A7r5 cells at 6 uM after 24 hrs by gelatin zymography; format: cell-based; how it was run: as §4
[32] = target: T1, Disintegrin and metalloproteinase domain-containing protein 15 (Rattus norvegicus); experiment: Inhibition of ADAM15-mediated PI3K phosphorylation in rat A7r5 cells at 3 to 9 uM after 24 hrs by western blot analysis; format: cell-based; conditions: dose 3-9 µM; how it was run: as §2

With `CO[C@]1(CC[C@@H](C)CO[C@@H]2O[C@H](CO)[C@@H](O)[C@H](O)[C@H]2O)O[C@H]2C[C@H]3[C@@H]4CC=C5C[C@@H](O[C@@H]6O[C@H](CO)[C@@H](O[C@@H]7O[C@@H](C)[C@H](O)[C@@H](O)[C@H]7O)[C@H](O)[C@H]6O[C@@H]6O[C@@H](C)[C@H](O)[C@@H](O)[C@H]6O)CC[C@]5(C)[C@H]4CC[C@]3(C)[C@H]2[C@@H]1C` [METHYLPROTODIOSCIN] as the compound, how does the IC50 [1] read?
The IC50 was 9 µM.

What about the inhibition [2] of the same compound?
Its inhibition is “Active”.

What about the inhibition [3] of the same compound?
Its inhibition is “Active”.

What about the Activity [4] of the same compound?
Its Activity is “inactive”.

And the Activity [5]?
The Activity was 1164.2 um2.

And the Activity [6]?
Its Activity is 1902 um2.

What about the inhibition [7] of the same compound?
The inhibition was “Active”.

What about the Activity [8] of the same compound?
The Activity was “inactive”.

And the inhibition [9]?
Its inhibition is “Active”.

What about the Activity [10] of the same compound?
The Activity was “inactive”.

And the inhibition [11]?
The inhibition was “Active”.

And the Activity [12]?
Its Activity is 912.4 um2.

And the Activity [13]?
Its Activity is 4730.4 um2.

And the inhibition [14]?
Its inhibition is “Active”.

And the inhibition [15]?
Its inhibition is “Active”.

What about the inhibition [16] of the same compound?
Its inhibition is “Active”.

And the inhibition [17]?
The inhibition was “Active”.

And the inhibition [18]?
The inhibition was “Active”.

What about the Activity [19] of the same compound?
The Activity was 3076.6 um2.

What about the Activity [20] of the same compound?
The Activity was “Active”.

And the inhibition [21]?
The inhibition was “Active”.

What about the inhibition [22] of the same compound?
The inhibition was “Active”.

What about the inhibition [23] of the same compound?
Its inhibition is “Active”.

What about the inhibition [24] of the same compound?
The inhibition was “Active”.

What about the Activity [25] of the same compound?
The Activity was “inactive”.

And the Ratio [26]?
The Ratio was 0.34.

What about the Ratio [27] of the same compound?
Its Ratio is 0.92.

What about the Activity [28] of the same compound?
Its Activity is 1828.4 um2.

And the inhibition [29]?
Its inhibition is “Active”.

What about the inhibition [30] of the same compound?
The inhibition was “Active”.

And the inhibition [31]?
Its inhibition is “Active”.

And the inhibition [32]?
Its inhibition is “Active”.
